# In ChEMBL document CHEMBL1649122, “Abc1p is a multidrug efflux transporter that tips the balance in favor of innate azole resistance in Candida krusei” (2009):
# Calls of active or inactive are those of the source. No cut-off for these calls is given here.
# How the values were obtained:
# [1] = tested on: Pichia kudriavzevii; assay: Antimicrobial activity against Candida krusei NZCDC 90.147 after 48 hrs by CLSI method; format: functional
# Summary of the method: (§1)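 Azole MICs were determined by the CLSI M27-A2 broth microdilution reference method. They were interpreted against the CLSI breakpoints. Strains were maintained in YPD medium (1% yeast extract, 2% peptone, 2% glucose).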
# [2] = tested on: Pichia kudriavzevii; assay: Antimicrobial activity against Candida krusei NZCDC 89.021 after 48 hrs by liquid microdilution assay; format: functional; details: NZCDC 89.021, 48 h
# Summary of the method: (§2)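 Liquid broth microdilution susceptibility assay in CSM medium at pH 7.0, which was also the medium used for the expression studies. Fungal strains were maintained in YPD. The S. cerevisiae test strains carry C. krusei ABC1 or fungal ERG11 alleles integrated at the chromosomal PDR5 locus.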
# [3] = tested on: Saccharomyces cerevisiae; assay: Antimicrobial activity against Saccharomyces cerevisiae isolate ADdelta overexpressing Saccharomyces cerevisiae ERG11 after 48 hrs by liquid microdilution assay; format: functional; summary of the method: as §2
# [4] = tested on: Pichia kudriavzevii; assay: Increase in ERG11 mRNA expression in Candida krusei B2399 at 2 times MIC concentration after 1 hr by hot-phenol extraction based Northern blotting; format: functional, organism-based
# Summary of the method: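 Logarithmically grown C. krusei B2399 was exposed to azole for 60 min (2x MIC for VRC, MCZ and ITC; 1x MIC for FLC) alongside an untreated control. Total RNA was extracted with hot phenol, and 10 µg was run on 1.2% denaturing agarose. It was Northern blotted and probed with a radiolabeled ERG11 fragment. ACT1 mRNA served as internal control, with EtBr-stained rRNA showing loading.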
# [5] = tested on: Saccharomyces cerevisiae; assay: Fold resistant, ratio of MIC for Saccharomyces cerevisiae isolate ADdelta overexpressing Candida albicans ERG11A to MIC for Saccharomyces cerevisiae isolate ADdelta overexpressing Abc1p; format: functional
# Summary of the method: (§3)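 Fold resistance is the ratio of azole MICs between S. cerevisiae overexpressing strains. The MICs were measured by liquid broth microdilution in CSM medium at pH 7.0. The ERG11 or ABC1 constructs are integrated at the PDR5 locus.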
# [6] = tested on: Saccharomyces cerevisiae; assay: Fold resistant, ratio of MIC for Saccharomyces cerevisiae isolate ADdelta overexpressing Candida krusei ERG11g to MIC for Saccharomyces cerevisiae isolate ADdelta overexpressing Abc1p; format: functional; summary of the method: as §3
# [7] = tested on: Saccharomyces cerevisiae; assay: Antimicrobial activity against Saccharomyces cerevisiae isolate ADdelta overexpressing Candida albicans ERG11A after 48 hrs by liquid microdilution assay; format: functional; summary of the method: as §2
# [8] = tested on: Saccharomyces cerevisiae; assay: Antimicrobial activity against Saccharomyces cerevisiae isolate ADdelta overexpressing Abc1p after 48 hrs by liquid microdilution assay; format: functional; summary of the method: as §2
# [9] = tested on: Pichia kudriavzevii; assay: Antimicrobial activity against Candida krusei B2399 after 48 hrs by liquid microdilution assay; format: functional; details: B2399, 48 h; summary of the method: as §2
# [10] = tested on: Saccharomyces cerevisiae; assay: Fold resistant, ratio of MIC for Saccharomyces cerevisiae isolate ADdelta overexpressing Candida krusei ERG11C to MIC for Saccharomyces cerevisiae isolate ADdelta overexpressing Abc1p; format: functional; summary of the method: as §3
# [11] = molecular target: ATP binding cassette transporter Abc1p (Issatchenkia orientalis) (UniProt Q09GQ4); assay: Inhibition of Candida krusei ABC1 expressed in Saccharomyces cerevisiae isolate ADdelta at 0.36 nM; details: Pichia kudriavzevii
# Summary of the method: (§4)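 Agarose disk-diffusion test of S. cerevisiae AD overexpressing C. krusei Abc1p, with the parent AD strain as comparison. Cells were pregrown from YPD overnight into CSM to mid-log at 30°C. They were seeded at OD600 0.008 in CSM with 0.6% agarose, overlaid on CSM agar (pH 7.0). Paper disks carrying set nmol amounts of xenobiotic were applied, and plates were incubated at 30°C for 48 h before reading growth inhibition zones.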
# [12] = tested on: Pichia kudriavzevii; assay: Antimicrobial activity against Candida krusei NZCDC 90.147 after 48 hrs by liquid microdilution assay; format: functional; details: NZCDC 90.147, 48 h; summary of the method: as §2
# [13] = tested on: Pichia kudriavzevii; assay: Antimicrobial activity against Candida krusei NZCDC 89.221 after 48 hrs by CLSI method; format: functional; summary of the method: as §1
# [14] = molecular target: ATP binding cassette transporter Abc1p (Issatchenkia orientalis) (UniProt Q09GQ4); assay: Inhibition of Candida krusei […] expressed in Saccharomyces cerevisiae isolate ADdelta assessed as fractional inhibitory concentration index at 2.5 ug/ml after 48 hrs by checkerboard susceptibility assay; details: Pichia kudriavzevii
# Summary of the method: (§5)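 Checkerboard susceptibility assay combining the Abc1p inhibitor with FLC or ITC. MICs were determined at various inhibitor concentrations. The fractional inhibitory concentration index was calculated for each combination.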
# [15] = tested on: Pichia kudriavzevii; assay: Antimicrobial activity against Candida krusei NZCDC 89.102 after 48 hrs by liquid microdilution assay; format: functional; details: NZCDC 89.102, 48 h; summary of the method: as §2
# [16] = tested on: Pichia kudriavzevii; assay: Antimicrobial activity against Candida krusei IFO0011 after 48 hrs by liquid microdilution assay; format: functional; details: IFO0011, 48 h; summary of the method: as §2
# [17] = tested on: Pichia kudriavzevii; assay: Antimicrobial activity against Candida krusei NZCDC 89.021 after 48 hrs by CLSI method; format: functional; details: NZCDC 89.021, 48 h; summary of the method: as §1
# [18] = tested on: Pichia kudriavzevii; assay: Antimicrobial activity against Candida krusei IFO0011 after 48 hrs by CLSI method; format: functional; details: IFO0011, 48 h; summary of the method: as §1
# [19] = molecular target: ATP binding cassette transporter Abc1p (Issatchenkia orientalis) (UniProt Q09GQ4); assay: Inhibition of Candida krusei B2399 Abc1p assessed as fractional inhibitory concentration index at 2.5 ug/ml after 48 hrs by checkerboard susceptibility assay; details: Pichia kudriavzevii; summary of the method: as §5
# [20] = tested on: Pichia kudriavzevii; assay: Antimicrobial activity against Candida krusei B2399 after 48 hrs by CLSI method; format: functional; details: B2399, 48 h; summary of the method: as §1
# [21] = tested on: Saccharomyces cerevisiae; assay: Fold resistant, ratio of MIC for Saccharomyces cerevisiae isolate ADdelta overexpressing Saccharomyces cerevisiae ERG11 to MIC for Saccharomyces cerevisiae isolate ADdelta overexpressing Abc1p; format: functional; summary of the method: as §3
# [22] = tested on: Saccharomyces cerevisiae; assay: Antimicrobial activity against Saccharomyces cerevisiae isolate AD overexpressing Candida krusei ERG11C after 48 hrs by liquid microdilution assay; format: functional; summary of the method: as §2
# [23] = tested on: Pichia kudriavzevii; assay: Antimicrobial activity against Candida krusei NZCDC 89.221 after 48 hrs by liquid microdilution assay; format: functional; details: NZCDC 89.221, 48 h; summary of the method: as §2
# [24] = tested on: Pichia kudriavzevii; assay: Antimicrobial activity against Candida krusei NZCDC 89.102 after 48 hrs by CLSI method; format: functional; summary of the method: as §1
# [25] = tested on: Saccharomyces cerevisiae; assay: Antimicrobial activity against Saccharomyces cerevisiae isolate ADdelta overexpressing Candida krusei ERG11g after 48 hrs by liquid microdilution assay; format: functional; summary of the method: as §2
# [26] = molecular target: ATP binding cassette transporter Abc1p (Issatchenkia orientalis) (UniProt Q09GQ4); assay: Inhibition of Candida krusei ABC1 expressed in Saccharomyces cerevisiae isolate ADdelta at 0.026 nM; details: Pichia kudriavzevii; summary of the method: as §4
# [27] = molecular target: ATP binding cassette transporter Abc1p (Issatchenkia orientalis) (UniProt Q09GQ4); assay: Inhibition of Candida krusei ABC1 expressed in Saccharomyces cerevisiae isolate ADdelta at 2 nM; details: Pichia kudriavzevii
# [28] = molecular target: ATP binding cassette transporter Abc1p (Issatchenkia orientalis) (UniProt Q09GQ4); assay: Inhibition of Candida krusei ABC1 expressed in Saccharomyces cerevisiae isolate ADdelta at 22 nM; details: Pichia kudriavzevii
# [29] = molecular target: ATP binding cassette transporter Abc1p (Issatchenkia orientalis) (UniProt Q09GQ4); assay: Inhibition of Candida krusei ABC1 expressed in Saccharomyces cerevisiae isolate ADdelta at 0.28 nM; details: Pichia kudriavzevii
Compound,MIC [1] [µg/mL],MIC [2] [µg/mL],MIC [3] [µg/mL],Activity [4],ratio [5],ratio [6],MIC [7] [µg/mL],MIC [8] [µg/mL],MIC [9] [µg/mL],ratio [10],MIC [13] [µg/mL],MIC [15] [µg/mL],MIC [17] [µg/mL],MIC [18] [µg/mL],MIC [20] [µg/mL],ratio [21],MIC [22] [µg/mL],MIC [23] [µg/mL],MIC [24] [µg/mL],MIC [25] [µg/mL],other results
CCC(C)n1ncn(-c2ccc(N3CCN(c4ccc(OCC5COC(Cn6cncn6)(c6ccc(Cl)cc6Cl)O5)cc4)CC3)cc2)c1=O (configuration not stated) [ITRACONAZOLE],0.25,1,0.25,Active,4,128,0.125,0.031,0.5,2,0.125,2,0.25,0.25,0.25,8,0.063,1,0.25,4,Activity [11]: inactive; MIC [12]: 1 µg/mL; fractional inhibitory concentration index (FICI) [14]: 0.104; MIC [16]: 1 µg/mL; fractional inhibitory concentration index (FICI) [19]: 0.298
Clc1ccc(COC(Cn2ccnc2)c2ccc(Cl)cc2Cl)c(Cl)c1 (configuration not stated) [MICONAZOLE],4,4,0.031,Active,8,64,0.063,0.0078,2,16,2,4,2,4,4,4,0.125,4,2,0.5,Activity [26]: inactive
C/C=C/C/C=C/CCC(=O)[C@H]1O[C@H]1C(N)=O,,,,,,,,,,,,,,,,,,,,,Activity [27]: Active
NYSTATIN,,,,,,,,,,,,,,,,,,,,,Activity [28]: inactive
C[C@@H](c1ncncc1F)[C@](O)(Cn1cncn1)c1ccc(F)cc1F [VORICONAZOLE],1,2,0.063,Active,4,64,0.031,0.0078,1,8,0.5,2,0.5,1,0.5,8,0.063,1,0.5,0.5,MIC [12]: 2 µg/mL; MIC [16]: 1 µg/mL
CC(=O)N1CCN(c2ccc(OCC3COC(Cn4ccnc4)(c4ccc(Cl)cc4Cl)O3)cc2)CC1 (configuration not stated) [KETOCONAZOLE],1,4,0.063,,4,64,0.125,0.031,2,2,0.5,4,0.5,1,0.5,2,0.063,2,0.5,2,MIC [12]: 4 µg/mL; MIC [16]: 2 µg/mL; Activity [29]: inactive
